ChEMBL document CHEMBL3351505, “Ultrasound-assisted synthesis of novel 1,2,3-triazoles coupled diaryl sulfone moieties by the CuAAC reaction, and biological evaluation of them as antioxidant and antimicrobial agents” (Eur J Med Chem, 2014)
Values after ≈ are worked out from the molar mass of the structure shown. Active and inactive are the calls of the source. No cut-off for these calls is given here.

Columns and labels:
Bacillus subtilis [1] = assay: Antibacterial activity against Bacillus subtilis ATCC 6633 after 24 hrs by two fold serial dilution method; type: functional
Escherichia coli [2] = assay: Antibacterial activity against Escherichia coli ATCC 25922 using 100 uL of test compound after 24 hrs by agar well diffusion method; type: functional
Summary of the method: (§1)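 Agar well diffusion. Nutrient agar was spread with bacterial suspension at 1×10⁸ CFU/mL, and 10 mm wells were cut. Wells were loaded with compound solution made at 200 mg per 1 mL DMSO. Plates were incubated 24 h at 37 °C and inhibition zones were measured. DMSO served as the negative control.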

Aspergillus niger [3] = assay: Antifungal activity against Aspergillus niger after 48 hrs by two fold serial dilution method; type: functional
Summary of the method: (§2)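 Two-fold serial broth dilution in a suitable broth, run only on compounds giving inhibition zones of at least 16 mm. Final concentrations were […]. Each 5 mL received 0.1 mL inoculum and was incubated 48 h at 28 °C. MIC was the lowest concentration without growth.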

Escherichia coli [4] = assay: Antibacterial activity against Escherichia coli ATCC 25922 after 24 hrs by two fold serial dilution method; type: functional
Aspergillus niger [5] = assay: Antifungal activity against Aspergillus niger using 100 uL of test compound after 48 hrs by agar well diffusion method; type: functional
Summary of the method: as §1, with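 “Sabouraud dextrose” for “Nutrient”, “yeast or fungal” for “bacterial”, “1×10⁶” for “1×10⁸”, “48” for “24”, “28” for “37”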

Saccharomyces cerevisiae [6] = assay: Antifungal activity against Saccharomyces cerevisiae using 100 uL of test compound after 48 hrs by agar well diffusion method; type: functional
Summary of the method: as §1, with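 “Sabouraud dextrose” for “Nutrient”, “yeast or fungal” for “bacterial”, “1×10⁶” for “1×10⁸”, “48” for “24”, “28” for “37”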

Priestia megaterium [7] = assay: Antibacterial activity against Bacillus megaterium ATCC 9885 after 24 hrs by two fold serial dilution method; type: functional
Bacillus subtilis [8] = assay: Antibacterial activity against Bacillus subtilis ATCC 6633 using 100 uL of test compound after 24 hrs by agar well diffusion method; type: functional; summary of the method: as §1
Pseudomonas aeruginosa [9] = assay: Antibacterial activity against Pseudomonas aeruginosa ATCC 27953 using 100 uL of test compound after 24 hrs by agar well diffusion method; type: functional; summary of the method: as §1
Saccharomyces cerevisiae [10] = assay: Antifungal activity against Saccharomyces cerevisiae after 48 hrs by two fold serial dilution method; type: functional; summary of the method: as §2
Candida albicans [11] = assay: Antifungal activity against Candida albicans NRRL Y-477 using 100 uL of test compound after 48 hrs by agar well diffusion method; type: functional
Summary of the method: as §1, with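 “Sabouraud dextrose” for “Nutrient”, “yeast or fungal” for “bacterial”, “1×10⁶” for “1×10⁸”, “48” for “24”, “28” for “37”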

Micrococcus luteus [12] = assay: Antibacterial activity against Sarcina lutea after 24 hrs by two fold serial dilution method; type: functional
Staphylococcus aureus [13] = assay: Antibacterial activity against Staphylococcus aureus ATCC 29213 after 24 hrs by two fold serial dilution method; type: functional
[14] = Antioxidant activity assessed as DPPH free radical scavenging activity by spectrophotometric assay; type: physicochemical
Summary of the method: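 Sample solutions at several concentrations were added to 0.004% DPPH in methanol and incubated 60 min in the dark. Absorbance was read at 517 nm against a blank. Inhibition % = (A_blank − A_sample)/A_blank × 100, where the control contained all reagents except the test compound.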

Klebsiella pneumoniae [15] = assay: Antibacterial activity against Klebsiella pneumoniae ATCC 13883 using 100 uL of test compound after 24 hrs by agar well diffusion method; type: functional; summary of the method: as §1
Staphylococcus aureus [16] = assay: Antibacterial activity against Staphylococcus aureus ATCC 29213 using 100 uL of test compound after 24 hrs by agar well diffusion method; type: functional; summary of the method: as §1
Klebsiella pneumoniae [17] = assay: Antibacterial activity against Klebsiella pneumoniae ATCC 13883 after 24 hrs by two fold serial dilution method; type: functional
Micrococcus luteus [18] = assay: Antibacterial activity against Sarcina lutea using 100 uL of test compound after 24 hrs by agar well diffusion method; type: functional; summary of the method: as §1
Priestia megaterium [19] = assay: Antibacterial activity against Bacillus megaterium ATCC 9885 using 100 uL of test compound after 24 hrs by agar well diffusion method; type: functional; summary of the method: as §1
Candida albicans [20] = assay: Antifungal activity against Candida albicans NRRL Y-477 after 48 hrs by two fold serial dilution method; type: functional; summary of the method: as §2
Pseudomonas aeruginosa [21] = assay: Antibacterial activity against Pseudomonas aeruginosa ATCC 27953 after 24 hrs by two fold serial dilution method; type: functional

| Compound | MIC (Bacillus subtilis [1]) | diameter of the inhibition zone (DIZ) (Escherichia coli [2]) [mm] | MIC (Aspergillus niger [3]) [µg/mL] | MIC (Escherichia coli [4]; ATCC 25922, 24 h) [µg/mL] | diameter of the inhibition zone (DIZ) (Aspergillus niger [5]) [mm] | diameter of the inhibition zone (DIZ) (Saccharomyces cerevisiae [6]) [mm] | MIC (Priestia megaterium [7]) | diameter of the inhibition zone (DIZ) (Bacillus subtilis [8]) [mm] | diameter of the inhibition zone (DIZ) (Pseudomonas aeruginosa [9]) [mm] | MIC (Saccharomyces cerevisiae [10]) | diameter of the inhibition zone (DIZ) (Candida albicans [11]) [mm] | MIC (Micrococcus luteus [12]) [µg/mL] | MIC (Staphylococcus aureus [13]) | IC50 [14] [µg/mL] | diameter of the inhibition zone (DIZ) (Klebsiella pneumoniae [15]) [mm] | diameter of the inhibition zone (DIZ) (Staphylococcus aureus [16]) | MIC (Klebsiella pneumoniae [17]; ATCC 13883, 24 h) [µg/mL] | diameter of the inhibition zone (DIZ) (Micrococcus luteus [18]) [mm] | diameter of the inhibition zone (DIZ) (Priestia megaterium [19]) [mm] | MIC (Pseudomonas aeruginosa [21]) [µg/mL] | also measured |
| --- | --- | --- | --- | --- | --- | --- | --- | --- | --- | --- | --- | --- | --- | --- | --- | --- | --- | --- | --- | --- | --- |
| O=S(=O)(c1ccccc1)c1ccc(C(Cc2cn(Cc3ccccc3)nn2)OCc2cn(Cc3ccccc3)nn2)cc1 (centres undefined) | inactive | 19 | 50 (≈ 84.6 µM) | 200 (≈ 339 µM) | 30 | 18 | inactive | 15 | 18 | 200 µg/mL (≈ 339 µM) | 18 | 200 (≈ 339 µM) | inactive | 500 (≈ 846 µM) | 17 | 14 mm | 200 (≈ 339 µM) | 17 | 14 | 200 (≈ 339 µM) | MIC (Candida albicans [20]; NRRL Y-477, 48 h): 200 µg/mL (≈ 339 µM) |
| CC(O)(Cc1cn(Cc2ccccc2)nn1)c1ccc(S(=O)(=O)c2ccccc2)cc1 (centres undefined) | – | 22 | 25 (≈ 57.7 µM) | 200 (≈ 461 µM) | 32 | 16 | – | 16 | 23 | 200 µg/mL (≈ 461 µM) | 19 | 200 (≈ 461 µM) | – | 600 (≈ 1380 µM) | 24 | 22 mm | 100 (≈ 231 µM) | 23 | 17 | 200 (≈ 461 µM) | MIC (Bacillus subtilis [1]; ATCC 6633, 24 h): 200 µg/mL (≈ 461 µM); MIC (Priestia megaterium [7]; ATCC 9885, 24 h): 200 µg/mL (≈ 461 µM); MIC (Staphylococcus aureus [13]; ATCC 29213, 24 h): 200 µg/mL (≈ 461 µM); MIC (Candida albicans [20]; NRRL Y-477, 48 h): 200 µg/mL (≈ 461 µM) |
| CC(O)(Cc1cn(CC(=O)c2ccccc2)nn1)c1ccc(S(=O)(=O)c2ccccc2)cc1 (centres undefined) | – | 14 | 50 (≈ 108 µM) | – | 32 | 14 | inactive | 19 | 19 | inactive | 15 | 200 (≈ 433 µM) | – | 600 (≈ 1300 µM) | 13 | 18 mm | – | 22 | 15 | 200 (≈ 433 µM) | MIC (Bacillus subtilis [1]; ATCC 6633, 24 h): 200 µg/mL (≈ 433 µM); MIC (Escherichia coli [4]): inactive; MIC (Staphylococcus aureus [13]; ATCC 29213, 24 h): 200 µg/mL (≈ 433 µM); MIC (Klebsiella pneumoniae [17]): inactive; MIC (Candida albicans [20]): inactive |
| CC(Cc1cn(CC(=O)c2ccccc2)nn1)(OCc1cn(CC(=O)c2ccccc2)nn1)c1ccc(S(=O)(=O)c2ccccc2)cc1 (centres undefined) | inactive | 21 | 50 (≈ 75.7 µM) | 200 (≈ 303 µM) | 28 | 16 | – | 16 | 19 | 200 µg/mL (≈ 303 µM) | 15 | 200 (≈ 303 µM) | inactive | 125 (≈ 189 µM) | 23 | inactive | 200 (≈ 303 µM) | 17 | 17 | 200 (≈ 303 µM) | MIC (Priestia megaterium [7]; ATCC 9885, 24 h): 200 µg/mL (≈ 303 µM); MIC (Candida albicans [20]): inactive |
